Screening data deposited in PubChem BioAssay by Johns Hopkins Ion Channel Center.
KCNQ1 pot: human KCNQ1 channel potentiation or activation | P51787 | CHO-K1 KCNQ1, thallium flux FluxOR fluorescence; active compounds read high | hit rate 0.35% among 310,000 | B-score at 10 µM;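 active = fluorescence ratio B-score, a plate-corrected score, at least three library SD, with initial intensity B-score within 5 SD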
Target sequence (P51787 whole entry, looked up): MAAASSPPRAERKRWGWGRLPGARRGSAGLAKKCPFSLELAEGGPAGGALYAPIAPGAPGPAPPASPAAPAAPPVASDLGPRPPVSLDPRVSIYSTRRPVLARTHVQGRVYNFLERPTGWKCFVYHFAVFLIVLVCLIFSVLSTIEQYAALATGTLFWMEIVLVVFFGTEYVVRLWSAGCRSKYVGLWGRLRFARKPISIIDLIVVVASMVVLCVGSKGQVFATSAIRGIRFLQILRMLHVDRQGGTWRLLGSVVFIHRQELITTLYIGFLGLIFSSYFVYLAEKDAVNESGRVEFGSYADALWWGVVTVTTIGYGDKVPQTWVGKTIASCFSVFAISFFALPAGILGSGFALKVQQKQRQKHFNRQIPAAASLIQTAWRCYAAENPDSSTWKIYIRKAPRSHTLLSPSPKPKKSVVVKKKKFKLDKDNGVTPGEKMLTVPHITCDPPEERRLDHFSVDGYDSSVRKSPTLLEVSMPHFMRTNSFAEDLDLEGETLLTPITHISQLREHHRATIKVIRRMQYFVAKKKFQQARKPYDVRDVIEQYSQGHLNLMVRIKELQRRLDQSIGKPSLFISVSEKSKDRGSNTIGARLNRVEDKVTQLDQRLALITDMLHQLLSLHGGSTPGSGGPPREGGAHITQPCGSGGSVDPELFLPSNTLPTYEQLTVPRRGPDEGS
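System: CHO-K1 cells stably expressing KCNQ1 / Medium: assay buffer for compound exposure, DMSO matched across wells / Reagent: thallium- and potassium-containing depolarizing buffer / Compound: one concentration, matched DMSO / Incubation: 20 min compound pretreatment at room temperature / Measured by: kinetic FluxOR fluorescence, 10 s baseline plus 110 s post-stimulus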
KCNQ1 inh: inhibitors of human KCNQ1 potassium channel. P51787. B-score at 10 µM. hit rate 1.3% among 310,000. CHO-K1 KCNQ1, FluxOR thallium flux fluorescence; active compounds read high. AID 2642;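 active = compounds whose thallium flux B-score, printed positive for inhibition, exceeds three library SD while starting fluorescence stays within three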;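 also: channel opened by potassium depolarization with thallium stimulus after 20 min compound exposure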
hERG protect: shields human hERG channel from block by proarrhythmic agents | Q12809 | CHO-hERG, FluxOR thallium flux, dofetilide IC70 present | activation (rescue from dofetilide block), less the hit threshold, % at 10 µM | hit rate 0.51% among 310,000 | AID 1511;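 active = activation above the mean of controls blocked by dofetilide plus 5 SD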;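 also: thallium influx through hERG after potassium depolarization seen as dye fluorescence rise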
KCNK9 inh: inhibitors of human KCNK9 two-pore domain potassium channel. hit rate 1.2% among 310,000. B-score at 10 µM. HEK293 KCNK9, FluxOR thallium flux fluorescence; active compounds read low. AID 488922. Q9NPC2;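 active = ratio B-score over 3 SD below the library mean, with starting fluorescence within 5 SD of its mean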;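 also: negative B-score means less thallium flux so channel inhibition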
KCNK3 block: human KCNK3 channel inhibition, primary screen. O14649. B-score at 10 µM. CHO-KCNK3 thallium flux, FluxOR fluorescence; active compounds read low. AID 602410. hit rate 0.84% among 340,000;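 active = B-score under library mean minus 4 SD, starting fluorescence ratio at most library mean plus 5 SD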;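 also: more negative B-score means stronger inhibition of thallium flux through KCNK3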
KCNK9 block conf: confirmation of human KCNK9 potassium channel inhibitors; shares compounds with KCNK9 inh; HEK293 KCNK9 cells, FluxOR thallium flux fluorescence; inhibition, % at 10 µM; hit rate 43% among 4,900; AID 492992;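 active = thallium signal inhibited by more than 5 SD of the compound-free buffer control wells, on both duplicate plates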;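 also: 0% = assay buffer control wells without compound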
Kir21 sel: selectivity of KCNK9 modulators against mouse Kir2.1. shares compounds with KCNK9 inh. hit rate 4% among 4,900. inhibition, % at 10 µM. Kir2.1 cells, FluxOR thallium flux fluorescence;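 active = thallium signal drop more than 5 SD beyond the mean of the no-compound control wells, seen in both duplicate plates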;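 also: signal is fluorescence rise after thallium addition divided by baseline fluorescence; plate controls were assay buffer only for no effect and full block by chlorpromazine control for full effect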
HEK293 Tl ctr: non-induced cell nonspecific activity of KCNK9 modulators; inhibition, % at 10 µM; non-induced KCNK9-HEK293, FluxOR thallium flux; shares compounds with KCNK9 inh; hit rate 40% among 4,900;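 active = thallium signal drop beyond 5 SD of the untreated control mean, on both duplicate plates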;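 also: plate controls were buffer only IC0 wells for no effect and SID17386958 at its maximal inhibitory level for full effect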
* = called active by the depositor; i = inactive; x = not tested or not shown. Compounds with a hit are over-represented: about 3.1% of the library has one in this group of screens.

SMILES	KCNQ1 pot	KCNQ1 inh	hERG protect	KCNK9 inh	KCNK3 block	KCNK9 block conf	Kir21 sel	HEK293 Tl ctr
CCOc1ccc(S(=O)(=O)Nc2cc(C)ccn2)c2ccccc12	i	i	-15	i	i	i	i	i
CN(C)CCN1C(=O)c2ccccc2C1=O	x	x	x	x	i	x	x	x
COc1cccc(OCCn2cccc2/C=C2/C(=N)N3OC(C)=CC3=NC2=O)c1	i	i	-8	i	i	x	x	x
O=C(c1c(F)cccc1F)N(Cc1cccs1)C1CCCC1	i	i	-8	i	i	x	x	x
CCC(CC)C(=O)Nc1cc(C(=O)OC)ccc1C(=O)OC	i	i	-4	i	i	x	x	x
COc1ccc(-c2c([C@H]3[C@@H]4C=CCC[C@@]4(C)C(=O)N3Cc3ccccc3)ccc3ccccc23)cc1OC	i	i	-18	i	i	i	i	i
Cc1ccc(S(=O)(=O)N(C)c2ccc(C(=O)N3CCc4ccccc4C3)cc2)cc1	i	i	-9	i	i	i	i	i
CCN(CC(=O)Nc1ccc(OC)cc1)CC(=O)Nc1cccc(C#N)c1	i	i	-9	i	i	x	x	x
Cc1ccc(OCCN(C)C(=O)c2cc(COc3ccc(F)cc3F)on2)cc1	i	i	-14	i	i	i	i	i
COc1cccc(-c2ccc(SCc3ccccn3)nn2)c1	i	i	-23	i	i	i	i	i
CCC(C)n1c(=O)c(C(=O)Nc2ccccc2S(N)(=O)=O)c(O)c2ccccc21 (stereo not drawn)	i	i	-8	i	i	x	x	x
O=C(/C=C/c1ccco1)N(Cc1ccccc1F)C1CCS(=O)(=O)C1 (stereo not drawn)	i	i	-14	i	i	x	x	x
COc1cccc2[nH]c3c(N4CCCCC4)ncnc3c12	i	i	-10	i	i	x	x	x
Cc1ccc(CNc2ncc(-c3ccc4c(c3)OCO4)n2C)cc1	i	i	-28	i	i	x	x	x
CCOC(=O)c1c(C)[nH]c(C(=O)Cn2c(=O)c3c(ncn3CC)n(Cc3ccccc3)c2=O)c1C	i	i	-4	i	i	i	i	i
COc1ccc2oc(C(=O)NCC(c3ccco3)N(C)C)c(C)c2c1 (stereo not drawn)	i	i	-11	i	i	x	x	x
COc1cccc(-c2nc(CS(=O)(=O)CC(=O)NCC(C)c3ccccc3)c(C)o2)c1 (stereo not drawn)	i	i	-12	i	i	i	i	i
C=CCOC(=O)C1=C(C)NC(SCC(=O)Nc2ccccc2)=C(C#N)C1c1ccco1 (stereo not drawn)	i	i	-10	i	i	x	x	x
O=C(COc1ccc(Br)cc1)Nc1ccncc1	i	i	-13	i	i	x	x	x
COCCCNc1nc(N)c([N+](=O)[O-])c(N2CCCCCC2)n1	i	i	-1	i	i	x	x	x
CCOC(=O)c1c(NC(=O)CSc2nnnn2-c2ccc3c(c2)OCO3)sc(C)c1C	i	i	-6	i	i	x	x	x
COc1ccc(/C=N\NC(=O)c2cc(O)c(O)c(O)c2)cc1COc1ccc(C(=O)OCC(C)C)cc1	i	i	-5	i	i	x	x	x
CCC1(c2ccc(F)cc2)NC(=O)N(CC(=O)N2CCN(S(=O)(=O)c3ccc(C)cc3C)CC2)C1=O (stereo not drawn)	x	x	x	x	i	x	x	x
CCCCCCNC(=O)c1cccc(-c2ccc(C)c3ccccc23)n1	i	i	-11	i	i	i	i	i
CCC(Cc1ccccc1)NC(=O)c1cc(S(=O)(=O)N2CCCCC2)c[nH]1 (stereo not drawn)	i	i	-9	i	i	x	x	x
SMILES	KCNQ1 pot	KCNQ1 inh	hERG protect	KCNK9 inh	KCNK3 block	KCNK9 block conf	Kir21 sel	HEK293 Tl ctr
CCCOc1ccc(Cc2c(Cl)nc(SC)nc2OC)cc1	i	i	-5	i	i	i	i	i
COc1ccc(CN2CCN(CCSc3ccc(C)cc3)CC2)c(OC)c1OC	i	i	-2	i	i	i	i	i
Cc1nc(NCc2ccccn2)c2c3c(sc2n1)CCCC3	i	i	-7	i	i	i	i	i
COc1ccc(Cn2nc(-c3ccccc3)c(N3CCCCC3)cc2=O)cc1	i	7*	-15	-17*	i	i	i	28%*
COc1ccc(/C=N\NC(=O)c2ccccc2F)cc1COc1ccc(F)cc1	i	i	-1	i	i	x	x	x
CNC(=O)c1cccnc1Nc1cccc(C(F)(F)F)c1	i	i	-5	i	i	x	x	x
COc1ccc2nc(NC(=O)c3ccccc3O)sc2c1	i	i	-9	i	i	x	x	x
CCOC(=O)C(NC(=O)c1ccccc1Cl)(Nc1ccc(C(F)(F)F)cc1)C(F)(F)F (stereo not drawn)	i	i	-7	-12*	i	66%*	i	42%*
CCCN1CCN(C(=S)Nc2sc(CC)cc2C(=O)OC)CC1	i	i	-13	i	i	i	i	i
O=C(CCCN1C(=O)/C(=C/c2cccc(Br)c2)SC1=S)N1CCOCC1	i	i	-8	i	i	i	i	i
COc1ccc(/C=N/Nc2cc(N3CCCC3)nc(N3CCCC3)n2)cc1	i	8*	-22	i	i	i	i	i
Cc1ccc2nc(NNC(=O)c3ccc4c(c3)OCCO4)sc2c1	i	i	-10	i	i	x	x	x
C=CCn1c(SCC(=O)N(C(C)CC)C2CCS(=O)(=O)C2)nc2ccccc2c1=O (stereo not drawn)	x	x	x	x	i	x	x	x
COC(=O)c1ccc(S(=O)(=O)N2CCN(C(c3ccccc3)c3ccccc3)CC2)n1C	i	i	-3	i	i	i	i	i
Cc1ccc(-c2noc(CSc3nnc(Cc4ccccc4)n3-c3ccc(Cl)cc3)n2)cc1	i	i	-10	i	i	i	i	31%*
Cc1ccc(NS(=O)(=O)c2cc(C(=O)N3CCc4ccccc4C3)ccc2Cl)cc1	i	i	-4	-12*	i	i	i	26%*
COc1ccc(CN2CCCC(C(=O)c3ccc4c(c3)OCO4)C2)c(F)c1 (stereo not drawn)	i	i	-9	i	i	i	i	i
CC(=NC(C)C)C1=C(O)C(C)OC1=O (stereo not drawn)	i	i	-5	i	i	x	x	x
